These results are taken from ChEMBL document CHEMBL2010704 (J Med Chem, 2012).

Series [1] has as its system ABCG2. The series can be described thus: Therapeutic index, ratio of GI50 for human HEK293 cells transfected with ABCG2 to IC50 for ABCG2-mediated mitoxantrone efflux in HEK293 cells. In kind it is cell-based. Particulars: HEK293 cells transfected with ABCG2, probe mitoxantrone. In outline:
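Therapeutic index is IG50 for cytotoxicity (72-h MTT in HEK293-ABCG2 cells) divided by IC50 for inhibition of ABCG2-mediated mitoxantrone efflux measured by flow cytometry.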

In series [2] the target is T1, ABCG2 (Homo sapiens, UniProt Q9UNQ0).
T1 sequence (Q9UNQ0 whole entry): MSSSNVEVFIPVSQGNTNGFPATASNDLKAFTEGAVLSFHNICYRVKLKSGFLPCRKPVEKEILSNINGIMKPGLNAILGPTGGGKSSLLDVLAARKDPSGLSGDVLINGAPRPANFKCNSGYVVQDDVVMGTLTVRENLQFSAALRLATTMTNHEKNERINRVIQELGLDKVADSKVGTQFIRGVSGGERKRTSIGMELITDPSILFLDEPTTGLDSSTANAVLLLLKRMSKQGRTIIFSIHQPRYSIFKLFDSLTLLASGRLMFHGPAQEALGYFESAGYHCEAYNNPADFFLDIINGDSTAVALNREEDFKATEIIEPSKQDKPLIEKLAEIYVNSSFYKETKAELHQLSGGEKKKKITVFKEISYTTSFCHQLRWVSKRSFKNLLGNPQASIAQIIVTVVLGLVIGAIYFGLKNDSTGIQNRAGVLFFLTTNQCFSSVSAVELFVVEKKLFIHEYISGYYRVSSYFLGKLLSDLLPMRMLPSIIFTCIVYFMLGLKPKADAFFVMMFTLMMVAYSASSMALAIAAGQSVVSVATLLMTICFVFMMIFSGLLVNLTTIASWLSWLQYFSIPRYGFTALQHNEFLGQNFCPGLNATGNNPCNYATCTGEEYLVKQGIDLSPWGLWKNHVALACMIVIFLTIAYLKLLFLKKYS
As to the kind of experiment: Inhibition of ABCG2-mediated mitoxantrone efflux in HEK293 cells at 5 uM by flow cytometry relative to 5 uM of GF120918. In kind it is cell-based. As to conditions: HEK293 cells with ABCG2-mediated efflux, probe mitoxantrone. Summed up:
(§1)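 HEK293-ABCG2 cells seeded at 1 × 10^5 cells/well and grown 48 h, then loaded with 5 μM mitoxantrone for 30 min at 37 °C with or without compound. Cells washed in PBS and trypsinized; intracellular fluorescence read by flow cytometry on at least 10,000 events. […] IC50 from a concentration range; mean ± SD, n ≥ 3.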
For orientation: Flow cytometry measures light scatter and fluorescence of single cells or particles in a stream.

In series [3] the target is T1, ABCG2. As to the kind of experiment: Inhibition of ABCG2-mediated mitoxantrone efflux in HEK293 cells at 1 uM by flow cytometry relative to 5 uM of GF120918. In kind it is cell-based. Particulars: HEK293 cells with ABCG2-mediated efflux, probe mitoxantrone. In outline:
as §1

Series [4] addresses T2, Broad substrate specificity ATP-binding cassette transporter ABCG2 (Homo sapiens, UniProt Q9UNQ0).
T2 sequence (Q9UNQ0 whole entry): T1 sequence (Q9UNQ0 whole entry)
The series can be described thus: Inhibition of ABCG2-mediated mitoxantrone efflux in HEK293 cells by flow cytometry. In kind it is cell-based. Summed up:
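HEK293-ABCG2 cells seeded at 1 × 10^5 cells/well and grown 48 h, then loaded with 5 μM mitoxantrone for 30 min at 37 °C with or without compound. Cells washed in PBS and trypsinized; intracellular fluorescence read by flow cytometry on at least 10,000 events.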

The target of series [5] is MRP1 (ABCC1) (Homo sapiens, UniProt P33527). As to the kind of experiment: Inhibition of MRP1/ABCC1-mediated calcein efflux in HEK293 cells at 1 uM by flow cytometry relative to untreated control. As to conditions: HEK293 cells with MRP1/ABCC1-mediated efflux, probe calcein. In kind it is cell-based.
MRP1 (ABCC1), sequence (P33527 whole entry): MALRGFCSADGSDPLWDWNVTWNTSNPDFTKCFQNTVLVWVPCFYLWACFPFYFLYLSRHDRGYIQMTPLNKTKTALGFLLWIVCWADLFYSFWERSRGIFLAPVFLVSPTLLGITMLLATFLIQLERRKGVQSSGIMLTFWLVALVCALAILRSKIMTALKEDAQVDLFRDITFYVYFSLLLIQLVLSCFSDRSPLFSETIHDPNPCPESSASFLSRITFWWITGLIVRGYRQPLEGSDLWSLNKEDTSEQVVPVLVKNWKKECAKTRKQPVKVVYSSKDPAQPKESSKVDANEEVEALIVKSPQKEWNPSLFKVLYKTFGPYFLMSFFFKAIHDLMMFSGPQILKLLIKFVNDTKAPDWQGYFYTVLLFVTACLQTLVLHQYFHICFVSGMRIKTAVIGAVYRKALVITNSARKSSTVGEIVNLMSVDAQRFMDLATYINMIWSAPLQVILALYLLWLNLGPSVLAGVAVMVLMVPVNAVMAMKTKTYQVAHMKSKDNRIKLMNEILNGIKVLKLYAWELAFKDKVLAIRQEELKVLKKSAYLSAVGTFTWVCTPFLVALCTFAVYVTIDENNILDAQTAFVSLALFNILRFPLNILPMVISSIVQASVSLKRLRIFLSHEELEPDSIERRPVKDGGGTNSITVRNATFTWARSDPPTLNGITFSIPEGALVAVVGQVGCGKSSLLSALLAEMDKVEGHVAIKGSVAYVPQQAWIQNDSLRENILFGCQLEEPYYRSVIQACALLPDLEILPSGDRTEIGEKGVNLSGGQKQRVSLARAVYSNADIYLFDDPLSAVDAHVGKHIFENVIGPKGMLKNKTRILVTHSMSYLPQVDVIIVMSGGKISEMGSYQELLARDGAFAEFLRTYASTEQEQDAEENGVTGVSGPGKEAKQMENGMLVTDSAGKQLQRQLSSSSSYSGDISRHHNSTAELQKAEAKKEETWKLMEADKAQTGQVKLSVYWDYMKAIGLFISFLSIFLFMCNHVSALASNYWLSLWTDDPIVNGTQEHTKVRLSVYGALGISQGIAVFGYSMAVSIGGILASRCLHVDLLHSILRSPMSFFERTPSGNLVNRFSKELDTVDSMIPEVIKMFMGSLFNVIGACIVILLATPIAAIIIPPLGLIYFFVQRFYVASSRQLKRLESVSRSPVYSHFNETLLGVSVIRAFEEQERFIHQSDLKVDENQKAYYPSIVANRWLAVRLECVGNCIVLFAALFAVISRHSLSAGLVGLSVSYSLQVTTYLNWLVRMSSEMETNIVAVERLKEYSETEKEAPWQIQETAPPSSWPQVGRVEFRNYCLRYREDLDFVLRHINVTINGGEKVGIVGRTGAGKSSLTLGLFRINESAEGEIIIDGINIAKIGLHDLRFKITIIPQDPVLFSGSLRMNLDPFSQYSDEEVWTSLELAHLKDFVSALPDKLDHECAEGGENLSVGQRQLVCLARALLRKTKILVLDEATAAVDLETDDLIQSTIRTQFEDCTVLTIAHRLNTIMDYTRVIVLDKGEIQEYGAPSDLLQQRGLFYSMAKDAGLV
The target of series [6] is T3, P-glycoprotein (ABCB1) (Homo sapiens, UniProt P08183). The series can be described thus: Inhibition of P-glycoprotein/ABCB1-mediated mitoxantrone efflux in HEK293 cells at 5 uM by flow cytometry relative to 5 uM of GF120918. In kind it is cell-based. As to conditions: HEK293 cells with P-glycoprotein/ABCB1-mediated efflux, probe mitoxantrone.
T3 sequence (P08183 whole entry): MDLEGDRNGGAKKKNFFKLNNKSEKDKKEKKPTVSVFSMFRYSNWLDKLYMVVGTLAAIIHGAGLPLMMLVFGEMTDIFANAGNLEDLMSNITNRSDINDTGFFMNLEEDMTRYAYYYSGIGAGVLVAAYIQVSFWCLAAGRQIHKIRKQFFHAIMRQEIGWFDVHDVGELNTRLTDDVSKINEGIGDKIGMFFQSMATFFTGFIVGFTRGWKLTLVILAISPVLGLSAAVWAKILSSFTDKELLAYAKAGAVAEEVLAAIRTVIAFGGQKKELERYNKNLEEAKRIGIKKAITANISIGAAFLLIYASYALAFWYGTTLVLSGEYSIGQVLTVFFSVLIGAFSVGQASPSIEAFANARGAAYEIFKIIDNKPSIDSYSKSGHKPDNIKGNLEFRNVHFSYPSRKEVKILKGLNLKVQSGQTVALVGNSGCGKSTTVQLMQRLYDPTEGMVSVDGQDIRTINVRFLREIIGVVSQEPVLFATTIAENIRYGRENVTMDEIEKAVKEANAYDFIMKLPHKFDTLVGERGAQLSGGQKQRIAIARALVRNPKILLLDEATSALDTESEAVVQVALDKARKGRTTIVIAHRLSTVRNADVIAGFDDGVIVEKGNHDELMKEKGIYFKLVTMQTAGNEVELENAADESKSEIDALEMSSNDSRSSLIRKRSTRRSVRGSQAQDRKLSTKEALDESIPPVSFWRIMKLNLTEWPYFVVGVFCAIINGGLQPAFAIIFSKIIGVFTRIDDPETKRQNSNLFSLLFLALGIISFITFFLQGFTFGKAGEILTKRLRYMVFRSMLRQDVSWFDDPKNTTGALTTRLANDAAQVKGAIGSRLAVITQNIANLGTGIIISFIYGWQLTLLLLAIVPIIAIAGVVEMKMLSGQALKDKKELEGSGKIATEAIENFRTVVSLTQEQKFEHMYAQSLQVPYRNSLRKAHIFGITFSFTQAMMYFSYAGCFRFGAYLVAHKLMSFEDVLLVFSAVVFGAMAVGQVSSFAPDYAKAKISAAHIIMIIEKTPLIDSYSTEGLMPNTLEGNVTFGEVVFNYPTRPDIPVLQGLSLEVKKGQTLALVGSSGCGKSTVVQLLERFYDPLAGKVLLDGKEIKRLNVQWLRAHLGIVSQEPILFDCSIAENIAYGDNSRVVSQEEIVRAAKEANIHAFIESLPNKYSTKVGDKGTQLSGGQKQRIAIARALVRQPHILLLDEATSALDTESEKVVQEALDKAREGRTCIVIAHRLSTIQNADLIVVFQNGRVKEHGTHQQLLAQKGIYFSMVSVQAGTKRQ
The test system of series [7] is P-glycoprotein 1 (Homo sapiens). As to the kind of experiment: Inhibition of P-glycoprotein/ABCB1-mediated mitoxantrone efflux in HEK293 cells at 5 uM by flow cytometry relative to untreated control. Particulars: HEK293 cells with P-glycoprotein/ABCB1-mediated efflux, probe mitoxantrone.
In series [8] the target is T3, P-glycoprotein (ABCB1). The series can be described thus: Inhibition of P-glycoprotein/ABCB1-mediated mitoxantrone efflux in HEK293 cells at 1 uM by flow cytometry relative to 5 uM of GF120918. In kind it is cell-based. Particulars: HEK293 cells with P-glycoprotein/ABCB1-mediated efflux, probe mitoxantrone.
The target in series [9] is T2, Broad substrate specificity ATP-binding cassette transporter ABCG2. The series can be described thus: Inhibition of ABCG2 expressed in human HEK293 assessed as potentiation of mitoxantrone-mediated cytotoxicity at 0.2 uM after 72 hrs by MTT assay relative to control. In kind it is cell-based. As to conditions: hek293, 72 h. Summed up: (§2)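 Chemosensitization: HEK293-ABCG2 cells seeded at 1 × 10^4 cells/well, left overnight, then co-treated for 72 h at 37 °C, 5% CO2 with compound plus increasing mitoxantrone or SN-38 (0−0.5 μM). Viability measured by MTT and expressed as % of untreated control. Mean ± SD from at least three independent experiments, each in triplicate.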

Series [10] concerns HEK293. The series can be described thus: Drug uptake in human HEK293 cells transfected with ABCG2 after 30 mins by LC-ESI-MS/MS analysis relative to control. In kind it is ADME, cell-based. As to conditions: hek293, 0.5 h.
For series [11], the system named is HEK293. The series can be described thus: Cytotoxicity against human control HEK293 cells assessed as cell death at 100 uM after 72 hrs by MTT assay. Particulars: hek293, 72 h. In general terms: Tetrazolium dyes change colour on reduction, which living cells bring about.
Series [12] addresses T2, Broad substrate specificity ATP-binding cassette transporter ABCG2. As to the kind of experiment: Noncompetitive inhibition of ABCG2 expressed in HEK293 cells in presence of mitoxantrone. In kind it is cell-based.
Series [13] has as its system HEK293. The series can be described thus: Effect on ABCG2 expression in human HEK293 cells at 0.2 to 10 uM after 72 hrs by Western blotting analysis. In kind it is functional, cell-based. (Immunoblotting shows a protein as a band on a membrane.)
The target of series [14] is T2, Broad substrate specificity ATP-binding cassette transporter ABCG2. As to the kind of experiment: Inhibition of ABCG2 expressed in human HEK293 assessed as potentiation of SN-38-mediated cytotoxicity at 0.2 uM after 72 hrs by MTT assay relative to control. In kind it is cell-based. Particulars: hek293, 72 h. In outline:
as §2

Series [15] has as its system HEK293. The series can be described thus: Drug uptake in human HEK293 cells transfected with ABCG2 after 30 mins by LC-ESI-MS/MS analysis in presence of GF120918 relative to control. In kind it is ADME, cell-based. As to conditions: hek293, 0.5 h.
The test system of series [16] is HEK293. The series can be described thus: Drug metabolism in human HEK293 cells transfected with ABCG2 at 0.2 to 1 uM after 72 hrs. As to conditions: hek293, 72 h. In kind it is ADME, cell-based.
Series [17] concerns HEK293. As to the kind of experiment: Cytotoxicity against human HEK293 cells transfected with ABCG2 at 10 uM after 72 hrs by MTT assay. Particulars: hek293, 72 h. In kind it is ADME, cell-based. In outline:
(§3)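 HEK293-ABCG2 cells (DMEM high glucose, 10% FBS, 0.75 mg/mL G418) seeded at 1 × 10^4 cells/well, left overnight, then exposed to increasing compound concentrations (up to 100 μM) for 72 h at 37 °C, 5% CO2. Viability read by MTT colorimetric assay and expressed as % of control cells in medium with 0.1% DMSO (v/v).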

The nature of series [18]: Cytotoxicity against human HEK293 cells transfected with ABCG2 after 72 hrs by MTT assay. In kind it is ADME, cell-based. As to conditions: read-out: IG50. In outline:
as §3

Broadly, the inhibition is the drop in the measured response relative to a control, in per cent. For orientation: IC50 means the point on the concentration scale where inhibition reaches its midpoint.

Structures are written as SMILES. Activity calls are given as the source filed them. The calls are words filed in the database; no cut-off is given here.

Turning to `CC(C)=CCc1c(O)cc2oc(-c3ccccc3)cc(=O)c2c1O`, the selectivity ratio in [1] was determined as 40.

Regarding `O=C(c1cc(=O)c2c(O)cccc2o1)N1CCN(c2ccccc2)CC1`, in series [2], the inhibition at 5 µM amounted to 9.8%. For the same compound, the inhibition at 1 µM in series [3] turned out to be 5.5%.

In [4], `COc1ccc(CCNC(=O)c2cc(=O)c3c(OCCc4ccc(OC)c(OC)c4)cccc3o2)cc1OC` showed a half-inhibitory concentration (IC50) of 470 nM. Moreover, the results for the inhibition at 1 µM in series [5] and in series [8] were 5.57% and -16.6%, respectively. Further, the inhibition at 5 µM in series [6] is -0.11%; in series [7] it was 10.8%.

With `COc1ccc2[nH]cc(CCNC(=O)c3cc(=O)c4c(OCc5ccc(C)cc5)cccc4o3)c2c1`, the IC50 in series [4] was 200 nM. For the same compound, the values for the inhibition at 1 µM in series [5] and in series [8] were 1.13% and -4.29%, respectively. In addition, the inhibition at 5 µM was -21.9% in series [6] and 3.09% in series [7].

Take `COc1ccc2[nH]cc(CCNC(=O)c3cc(=O)c4c(OCc5ccc(Br)cc5)cccc4o3)c2c1`: the “inhibition (INH)” value in series [9], in series [12] and in series [14] was “Active” each time. The IC50 in series [4] amounted to 110 nM. In addition, the Drug uptake entry in series [10] and in series [15] was “Not Active” each time. Also, in series [11], the Activity was under 25%. In addition, the inhibition at 1 µM in series [5] is 2.58%; in series [8], -1.75%. Also, the inhibition at 5 µM in series [6] was -16.1%; in series [7], 2.86%. Besides, the selectivity ratio in series [1] worked out at 2000. The outcome in series [13] was inactive. The Drug metabolism entry in [16] was “Not Active”.

Take `COc1ccc2[nH]cc(CCNC(=O)c3cc(=O)c4c(OCc5ccccc5)cccc4o3)c2c1`: the IC50 in series [4] worked out at 180 nM. The Activity entry in series [17] is listed as “Non-toxic”. The results for the inhibition at 1 µM in series [5] and in series [8] were 1.91% and -9.11%, respectively. For the same compound, in series [18], the GI50 at 72 h was 35 µM. The inhibition at 5 µM in [6] is -19.4%; in [7], 5.14%.

The compound `COc1ccc2[nH]cc(CCNC(=O)c3cc(=O)c4c(OCCc5ccccc5)cccc4o3)c2c1` registered an IC50 in [4] of 160 nM. Further, the inhibition at 1 µM is 2.36% in [5] and -14% in series [8]. Further, the inhibition at 5 µM in series [6] is -14.8%; in [7], 5.12%.

Turning to `COc1ccc(CCNC(=O)c2cc(=O)c3c(O)cccc3o2)cc1OC`, the inhibition at 1 µM was 3.37% in series [5], -20.5% in series [8] and 34.4% in series [3]. In addition, the inhibition at 5 µM in [2] is 62.5%; in series [6], -29%; in [7] it was 5.47%.

Turning to `O=C(O)c1cc(=O)c2c(O)cccc2o1`, the inhibition at 5 µM in series [2] is -2%. Moreover, the inhibition at 1 µM in [3] is -1.2%.

As to `COc1ccc(CCOc2cccc3oc(C(=O)O)cc(=O)c23)cc1OC`, in series [2], the inhibition at 5 µM amounted to 26.7%. Moreover, the inhibition at 1 µM in series [3] was 6.1%.

On to `O=C(c1cc(=O)c2c(OCc3ccccc3)cccc2o1)N1CCN(c2ccccn2)CC1`, for which the inhibition at 5 µM in series [2] came to 46.2%. Moreover, the inhibition at 1 µM in series [3] is 18.1%.

In the case of `COc1ccc2c3c([nH]c2c1)[C@H](CC(C)C)N1C(=O)[C@H](CCC(=O)OC(C)(C)C)NC(=O)[C@@H]1C3`, the GI50 at 72 h in series [18] worked out at 18 µM.

With `COc1ccc(CCNC(=O)c2cc(=O)c3c(OCc4ccccc4)cccc3o2)cc1OC`, the Drug uptake entry in [10] and in [15] was “Not Active” in each case. Also, the Activity in series [17] was determined as 35%. In addition, the inhibition at 1 µM in [5] is 10.8%; in [8], -25.5%. Moreover, in [18], the GI50 at 72 h is 60 µM. Further, in series [6], the inhibition at 5 µM is -22.9%. In addition, the “inhibition (INH)” value in series [12] is given as “Active”. For the same compound, the outcome in [13] was inactive.

With `O=C(c1cc(=O)c2c(OCc3ccccc3)cccc2o1)N1CCN(c2ccccc2)CC1`, the inhibition at 5 µM in series [2] is 66.1%. The inhibition at 1 µM in series [3] amounted to 21.3%.

As for `O=C(c1cc(=O)c2c(OCc3ccccc3)cccc2o1)N1CCN(Cc2ccccc2)CC1`, the inhibition at 5 µM in series [2] amounted to 48.3%. Further, the inhibition at 1 µM in [3] is 16.5%.
